# Assay outcomes (PubChem BioAssay)
# CSC inhib: blocks cancer stem cells | AID 2717 | inhibition, % at 7.5 µM | actives 1.1% (n = 300,000) | cancer stem cell-like cells viability, luminescence; in the data active = inhibition above about 75%; inconclusive = no clear call, values can overlap the other calls; tested in HMLE shEcad cells
# NLRP3 yeast inh: blocks the NALP3 inflammasome reconstituted in yeast. inhibition, % at 10 µM. AID 2825. Yeast reconstituted NLRP3/ASC/caspase-1, beta-gal luminescence, 24 h. actives 0.39% (n = 330,000);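 active = inhibition of 50% or more; inactive = inhibition below 50%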;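 note: plate controls were induced DMSO wells for no effect and uninduced yeast grown without galactose for full effect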
# T cruzi repl: blocks replication of Trypanosoma cruzi | T. cruzi beta-gal in NIH3T3, luminescence, 90 h | inhibition, % (test concentration not listed) | actives 1.4% (n = 300,000) | AID 1885;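 active = mean inhibition across valid replicates above about 55%, limit read from the data; inconclusive = mean below that limit but half or more replicates reach it; inactive = mean below it, under half of replicates reach it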;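 note: signal also drops with host cell toxicity which is not excluded here; 0% = plate median of DMSO wells and 100% = zero luminescence signal; higher percent means less beta-gal luminescence so fewer parasites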
#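 Material: NIH/3T3 host cells with β-galactosidase reporter T. cruzi; Input: 5,000 host fibroblasts per well; Medium: DMEM, 2% fetal bovine serum; Compound: 50 nL DMSO compound solution per well; Schedule: 3 h host attachment, then at least 90 h co-culture; Detection: luminescent β-galactosidase signal after 60 min lysis.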
# Beta cell apopt: blocks beta cell apoptosis. INS-1E cytokine-induced death, ATP luminescence, 48 h; percent of positive-control rescue, neutral wells zero. protection from apoptosis, % (concentration not given with the values). actives 0.8% (n = 300,000). AID 435005;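 active = Every replicate reaches about 75%, or at least half do and their mean reaches it too, limit read from the data; inconclusive = At least half of replicates reach the limit but their mean does not; inactive = Under half of replicates reach the limit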;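 note: 0% = cytokine-treated negative control wells and 100% = positive control rescue; higher means more ATP so stronger rescue from cytokine killing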
# Mdm2-MdmX inh: human Mdm2/MdmX binding inhibition. O15151+Q00987. SaOS-2 split-luciferase Mdm2/MdmX complementation, luminescence. inhibition, % at 8 µM. actives 3% (n = 330,000). AID 485346;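 active = inhibition of at least 50% at 8 µM in the primary screen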
# Calb FLC: affects C. albicans growth with fluconazole; C. albicans CaCi-2 (fluconazole-resistant clinical isolate) + fluconazole, Alamar Blue growth, 48 h; growth inhibition, % (no concentration beside the values); actives 0.57% (n = 300,000); AID 1979;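 active = growth inhibition above about 58% in most replicates, limit read from the data, passing the limit was not always enough; inconclusive = exactly half the replicates above a set limit; inactive = most replicates below a set limit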;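 note: all wells also contain fluconazole at 8 µg/ml as a sub-toxic cotreatment; 0% = median of DMSO wells and 100% = median of geldanamycin control wells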
# Mdm2-MdmX conf: human Mdm2/MdmX binding inhibition, confirmed | shares compounds with Mdm2-MdmX inh | luminescent assay | inhibition, % at 8 µM | actives 55% (n = 10,000); in the data active = inhibition above about 40%
# FLuc counter: counter-screen for Mdm2/MdmX inhibitors: full-length luciferase; shares compounds with Mdm2-MdmX inh; SaOS-2 full-length luciferase counterscreen, luminescence; inhibition, % at 8 µM; actives 77% (n = 6,200);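 active = mean inhibition at 8 µM reaching about 37%, which flags the compound as non-specific, limit read from the data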;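 note: p53-null SaOS-2 cells with luciferase driven by a doxycycline-inducible promoter; compound on cells about two nights before reading with doxycycline added after day one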
# Numbers without * were called inactive; ? = inconclusive; . = no result shown. Rows were chosen to be rich in hits. Some 5.3% of all compounds tested hit in one or more screens of this group.
SMILES,CSC inhib,NLRP3 yeast inh,T cruzi repl,Beta cell apopt,Mdm2-MdmX inh,Calb FLC,Mdm2-MdmX conf,FLuc counter
O=C(Nc1ccc2c(c1)OCO2)c1cc(-c2ccc(O)cc2)on1,101.2*,0.6,54.9*,.,83.7*,-11.3,-25.2,.
O=C(CN1C(=O)/C(=C\c2ccccc2Cl)Oc2ccccc21)NCc1cccnc1,20.2,31.1,36.9,11.2,75.7*,3.4,1.1,.
Cc1ccc(C(=O)O/N=C(\N)c2ccccn2)cc1C,-0.8,30.7,0.4,6.0,81.7*,1.5,70.0*,63.9*
C/C(=N\Nc1ccc([N+](=O)[O-])cc1[N+](=O)[O-])c1cc2c(ccc3ccccc32)oc1=O,-11.3,10.7,-14.0,-1.7,0.2,-3.5,.,.
Nc1nc(C2CCOCC2)cs1,-0.4,1.8,-14.8,-2.8,20.3,-6.2,.,.
CCCCOc1ccc(C(=O)N/N=C/c2ccc(OCCN3CCCCC3)c(OC)c2)cc1,18.8,0.7,33.7,15.8,80.6*,29.2,21.8,.
CCc1cc2ccccc2nc1SCC(=O)NC1CCCC1,-9.0,28.3,0.6,-1.4,3.0,-18.4,.,.
O=Cc1ccc(N2CCCC2)c(F)c1,-6.3,14.7,-0.7,-6.8,15.9,1.4,.,.
CCn1c(SCC(=O)NC(=O)NCc2ccco2)nc2sc(C)c(C)c2c1=O,0.7,3.6,14.0,-2.6,-2.3,29.0,.,.
COc1ccccc1N1CCN(c2ccc3cc(S(=O)(=O)N4CCCCC4)ccc3n2)CC1,.,3.9,34.3,29.3,50.8*,-9.4,6.4,.
CCN1C(=O)C(O)(C2COC(C)(C)CC2=O)c2cc(Br)ccc21 (stereo not given),35.5,-3.4,3.3,-3.2,54.9*,-6.7,52.0*,67.9*
Cc1onc(C(=O)N2CCN(Cc3ccccc3)CC2)c1[N+](=O)[O-],-14.0,4.8,-4.6,1.5,20.9,35.6,.,.
CC(C)(C)c1nc(NC(=O)Nc2ccccc2)sc1Br,3.5,24.2,57.4*,9.1,66.0*,3.9,3.9,.
Cc1cc(=O)c(C(=O)O)nn1-c1ccccc1C(F)(F)F,-6.7,9.9,-3.4,-5.6,5.3,-8.1,.,.
CCOC(=O)c1cc(NC(=O)c2ccccc2)c(=O)n2c1oc1ccccc12,-3.7,17.3,8.6,11.3,56.1*,-13.2,7.1,.
COc1ccc(-c2nsc3c(N4CCCCC4)ncnc23)cc1,58.2,16.7,12.3,-4.7,66.1*,-3.7,70.2*,54.8*
COc1cccc(C#Cc2c(C=O)n(C)c3ccccc23)c1,-28.5,30.8,.,-1.5,66.3*,.,39.7,70.0*
Cn1c(CCNC(=O)c2ccco2)nc2cc(NC(=O)c3ccco3)ccc21,-6.5,-4.8,-24.4,-0.3,0.4,-6.3,.,.
CN1CCC(N(C)S(=O)(=O)c2ccc(NC(=O)COc3ccc(Cl)cc3)cc2)CC1,.,-3.8,.,4.2,30.6,.,.,.
Cc1cccc2cc(/C=N/Nc3ccc(C(=O)O)cc3)c(Cl)nc12,-2.2,7.1,16.2,-23.2,-87.0,-2.1,.,.
Cc1cc(C)c(NC(=O)c2cccc3c2C(=O)N(C2CCCCC2)C3)c(C)c1,-9.2,-11.4,-13.6,-9.3,62.9*,1.7,-1.6,.
O=C(NCCN1CCOCC1)c1ccc(/C=C2\Sc3ccccc3N(Cc3ccccc3F)C2=O)cc1,45.7,13.5,-2.2,-2.4,59.8*,19.0,8.8,.
COc1cc(/C=N/NC(=O)c2c(-c3ccccc3)noc2C)ccc1O,-5.9,1.4,-0.1,-2.9,12.1,-3.1,.,.
O=C(O)CCOc1ccc2c(c1)OCCO2,-9.5,7.5,-10.3,1.2,3.6,-0.1,.,.
COc1ccc(C2=Nn3c(nnc3-c3cccnc3)SC2)cc1,.,.,20.1,.,.,-11.9,.,.
SMILES,CSC inhib,NLRP3 yeast inh,T cruzi repl,Beta cell apopt,Mdm2-MdmX inh,Calb FLC,Mdm2-MdmX conf,FLuc counter
O=C1CCNc2cc3ccccc3cc21,22.8,20.6,8.9,-11.4,65.2*,29.8,61.3*,48.8*
COc1cc(-c2c(-c3cc(OC)c(OC)c(OC)c3)noc2C)ccc1F,58.2,3.6,25.8,62.5,83.6*,-7.4,88.5*,106.7*
COc1ccc(Cl)cc1NCC(=O)Nc1ccc(OC)c(S(=O)(=O)N2CCCCC2)c1,-5.3,18.2,.,0.2,6.9,.,.,.
O=C(N/N=C/c1ccc(O)cc1O)c1ccc(CN2C(=O)c3cccc4cccc2c34)cc1,3.1,21.1,53.8,93.2*,75.3*,107.8*,74.5*,29.2
CCCCSCCCNC(=O)c1cn(C)c2ccc(S(=O)(=O)N3CCCC3)cc2c1=O,-8.9,12.8,-4.2,-1.1,12.9,-3.8,.,.
C/C(=N\NC(=O)Cc1ccccc1)c1cccnc1,-3.2,18.7,1.1,-5.8,6.1,-13.1,.,.
CNC(=S)NNC(=O)c1cccn(Cc2ccc(Cl)c(Cl)c2)c1=O,-6.7,22.4,-4.8,-2.4,11.8,-14.6,.,.
CC1CCc2nc(N)c(C#N)c(-c3ccncc3)c2C1 (stereo not given),-3.3,3.3,-8.5,-1.1,30.1,9.2,.,.
Cc1cc(NC(=O)C2CCCC2)n(-c2nc3ccccc3[nH]2)n1,-13.0,4.8,9.7,6.9,53.5*,-31.1,40.9*,62.6*
Cc1cc(C)c2nc(NNC(=O)c3ccc(S(=O)(=O)N4CCc5ccccc5C4)cc3)sc2c1,103.7*,13.2,59.0*,86.7*,82.5*,0.1,86.0*,37.6*
Fc1ccc(-n2cc(-c3ccccc3)c3c(N4CCOCC4)ncnc32)cc1,54.2,-7.1,28.0,-6.5,62.7*,-2.7,58.8*,66.8*
Cc1ccc(N2C(=O)c3ccccc3C2=O)cc1Cl,-2.2,20.3,-14.2,11.5,2.5,3.0,.,.
CCOc1ccc(NC(=S)NCc2cccnc2)cc1,-10.9,4.3,-9.6,-1.6,12.3,3.8,.,.
CCOC(=O)c1cccc(NC(=O)c2c(N)n(C)c(=O)[nH]c2=O)c1,-1.8,-8.5,-19.0,6.0,-8.9,6.0,.,.
O=S(=O)(Nc1cccc2cccnc12)c1ccccc1,43.1,10.5,10.7,29.3,100.3*,-0.2,99.7*,52.1*
OCCN(CCO)CC(O)COc1ccc(Br)cc1 (stereo not given),-7.2,10.8,7.9,-2.7,19.4,-12.3,.,.
